Where a name gives a salt, the structure may show the parent alone. One block for each molecule: values may come before it. The source made the active and inactive calls. The rule behind the calls is not given here.
How the values were obtained:
[1] = target: T1, Potassium voltage-gated channel subfamily A member 5 (Homo sapiens, UniProt P22460); test: Inhibition of human Kv1.5 channel expressed in HEK293 cells by whole cell patch clamp assay; assay type: cell-based
Summary of the method: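 Whole-cell patch clamp was done on transfected HEK293 cells, harvested by trypsin and used the same day, with 4–6 MΩ pipettes at 25 °C. IKur was elicited by 500-ms steps to +60 mV from a −80 mV holding potential at 0.1 Hz. Compound was applied at least 5 min after current stabilization. IC50 came from cell-by-cell Hill fits, with at least 3 cells per concentration; mean ± SD.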

[2] = Dissociation constant, pKa of the compound; assay type: physicochemical
Summary of the method: (§1)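 pKa and log D at pH 7.4 were determined by Avdeef–Bucher potentiometric titration on a Gemini Profiler instrument.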

[3] = Partition coefficient, log D of the compound at pH 7.4; assay type: physicochemical; conditions: octanol/water; summary of the method: as §1
[4] = tested on: MDCK; test: (§2) Apparent permeability from basolateral to apical side in MDCK cells; assay type: ADME, cell-based, Canis lupus familiaris; conditions: dog
Summary of the method: (§3)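 Bidirectional transport (apical→basolateral and basolateral→apical) was measured in parental MDCK cells and in MDR1-MDCK cells, which stably express multidrug resistance gene 1, to assess P-glycoprotein substrate status. Apparent permeability coefficients (Papp) were determined for each direction. Efflux ratios are ratios of the directional Papp values, computed per cell line. Mean ± SD, n = 3.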

[5] = tested on: MDCK; test: (§4) Apparent permeability from apical to basolateral side in MDCK cells; assay type: ADME, cell-based, Canis lupus familiaris; conditions: dog; summary of the method: as §3
[6] = tested on: MDCK; test: (§5) Apparent permeability from basolateral to apical side in MDCK cells expressing MDR1; assay type: ADME, cell-based, Canis lupus familiaris; conditions: dog, mdck; summary of the method: as §3
[7] = tested on: MDCK; test: (§6) Apparent permeability from apical to basolateral side in MDCK cells expressing MDR1; assay type: ADME, cell-based, Canis lupus familiaris; conditions: dog, mdck; summary of the method: as §3
[8] = tested on: MDCK; test: Efflux ratio of permeability from apical to basolateral over basolateral to apical in MDCK cells; assay type: ADME, cell-based, Canis lupus familiaris; conditions: dog; summary of the method: as §3
[9] = tested on: MDCK; test: Efflux ratio of permeability from apical to basolateral over basolateral to apical in MDCK cells expressing MDR1; assay type: ADME, cell-based, Canis lupus familiaris; conditions: dog; summary of the method: as §3
[10] = tested on: Rattus norvegicus; test: Inhibition of Cacl2-Ach-induced atrial fibrillation Sprague-Dawley rat model assessed as reduction in duration of atrial fibrillation at 1.25 mg/kg, ip during day 1 to day 3; assay type: functional, organism-based; set-up: dose 1.25 mg/kg; conditions: Cardiac atrium
[11] = tested on: Rattus norvegicus; test: Inhibition of Cacl2-Ach-induced atrial fibrillation Sprague-Dawley rat model assessed as reduction in duration of atrial fibrillation at 1.25 mg/kg, ip during day 4 to day 7; assay type: functional, organism-based; set-up: dose 1.25 mg/kg; conditions: Cardiac atrium
[12] = tested on: Rattus norvegicus; test: Inhibition of Cacl2-Ach-induced atrial fibrillation Sprague-Dawley rat model assessed as increase in atrial effective refractory period at 1.25 mg/kg, ip; conditions: Cardiac atrium
[13] = target: T1, Potassium voltage-gated channel subfamily A member 5; test: Inhibition of human Kv1.5 channel expressed in HEK293 cells at 11 uM by whole cell patch clamp assay; assay type: cell-based
[14] = as §2; assay type: ADME, cell-based, Canis lupus familiaris; conditions: dog; summary of the method: as §3
[15] = as §4; assay type: ADME, cell-based, Canis lupus familiaris; conditions: dog; summary of the method: as §3
[16] = tested on: MDR1; test: as §5; assay type: ADME, cell-based, Canis lupus familiaris; conditions: dog, MDCK-MDR1; summary of the method: as §3
[17] = tested on: MDR1; test: as §6; assay type: ADME, cell-based, Canis lupus familiaris; conditions: dog, MDCK-MDR1; summary of the method: as §3
[18] = tested on: Rattus norvegicus; test: Inhibition of Cacl2-Ach-induced atrial fibrillation Sprague-Dawley rat model assessed as reduction in duration of atrial fibrillation at 2.5 mg/kg, ip during day 1 to day 3; assay type: functional, organism-based; set-up: dose 2.5 mg/kg; conditions: Cardiac atrium
[19] = tested on: Rattus norvegicus; test: Inhibition of Cacl2-Ach-induced atrial fibrillation Sprague-Dawley rat model assessed as reduction in duration of atrial fibrillation at 2.5 mg/kg, ip during day 4 to day 7; assay type: functional, organism-based; set-up: dose 2.5 mg/kg; conditions: Cardiac atrium
[20] = tested on: Rattus norvegicus; test: Inhibition of Cacl2-Ach-induced atrial fibrillation Sprague-Dawley rat model assessed as increase in atrial effective refractory period at 2.5 mg/kg, ip; conditions: Cardiac atrium
[21] = Toxicity in SPF mouse compound administered through iv; assay type: organism-based; conditions: in vivo
Summary of the method: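 Acute toxicity by tail-vein iv injection in SPF mice: 70 animals in 7 groups, one given distilled water (30 mL/kg) and six given 84.6, 79.8, 75.3, 71, 67 or 63.2 mg/kg. Behaviour, mental state, excrement and death observed continuously over 0-0.5 h, every 0.5 h to 6 h, then daily for 15 days. LD50 derived by the Bliss-Finney method.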

T1 sequence (P22460 whole entry): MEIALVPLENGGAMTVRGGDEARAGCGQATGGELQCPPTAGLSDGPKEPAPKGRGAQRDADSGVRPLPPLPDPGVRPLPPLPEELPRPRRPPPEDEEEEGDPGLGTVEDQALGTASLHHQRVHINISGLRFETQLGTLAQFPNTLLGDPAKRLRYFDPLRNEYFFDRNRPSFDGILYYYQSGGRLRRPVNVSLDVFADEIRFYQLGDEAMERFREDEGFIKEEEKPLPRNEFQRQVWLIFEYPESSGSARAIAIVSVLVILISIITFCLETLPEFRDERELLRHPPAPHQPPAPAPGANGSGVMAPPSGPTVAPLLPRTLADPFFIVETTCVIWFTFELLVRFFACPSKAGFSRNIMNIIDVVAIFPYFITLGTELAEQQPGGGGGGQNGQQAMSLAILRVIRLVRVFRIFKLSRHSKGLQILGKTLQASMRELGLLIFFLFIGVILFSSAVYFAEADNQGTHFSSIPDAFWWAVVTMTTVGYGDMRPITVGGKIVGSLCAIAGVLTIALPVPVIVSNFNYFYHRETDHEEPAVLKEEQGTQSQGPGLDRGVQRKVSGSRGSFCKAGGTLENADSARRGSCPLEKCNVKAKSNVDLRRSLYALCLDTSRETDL

SMILES: COc1ccc(C(=O)N2CCN(CCOc3ccccc3)CC2)cc1
IC50 [1]: 16.1 µM

SMILES: COc1ccc(OCCN2CCN(CC(=O)Nc3nccs3)CC2)cc1
IC50 [1]: 9.13 µM

SMILES: N#Cc1ccc(OCCN2CCN(C(=O)c3ccccc3)CC2)cc1
IC50 [1]: 4.23 µM

SMILES: Cc1cccc(C)c1OCCN1CCN(CC(=O)Nc2nccs2)CC1
IC50 [1]: 85.9 µM

SMILES: COc1ccc(OCCN2CCN(C(=O)c3cccs3)CC2)cc1
IC50 [1]: 21.9 µM

SMILES: N#Cc1ccc(OCCN2CCN(CC(=O)Nc3nccs3)CC2)cc1
IC50 [1]: 0.97 µM | pKa [2]: 6.37 | logD [3]: 1.72 | Papp [4]: 167 nm/s | Papp [5]: 148 nm/s | Papp [6]: 198 nm/s | Papp [7]: 189 nm/s | Ratio [8]: 1.14 | Ratio [9]: 1.14

SMILES: O=C(c1ccccc1)N1CCN(CCOc2ccc(Cl)cc2)CC1
IC50 [1]: 3.97 µM

SMILES: CCCCc1oc2ccc(NS(C)(=O)=O)cc2c1C(=O)c1ccc(OCCCN(CCCC)CCCC)cc1 [DRONEDARONE HYDROCHLORIDE]
IC50 [1]: 2.37 µM | Activity [10]: inactive | Activity [11]: Active | Activity [12]: Active

SMILES: CCOC(=O)c1ccc(OCCN2CCN(CC(=O)Nc3nccs3)CC2)cc1
inhibition [13]: 32.1%

SMILES: O=C(c1cccs1)N1CCN(CCOc2ccc(Cl)cc2Cl)CC1
IC50 [1]: 1.48 µM | pKa [2]: 5.23 | logD [3]: 3.73 | Papp B→A [14]: 19.1 ×10⁻⁶ cm/s | Papp A→B [15]: 17 ×10⁻⁶ cm/s | Papp B→A [16]: 31.5 ×10⁻⁶ cm/s | Papp A→B [17]: 39.1 ×10⁻⁶ cm/s | Ratio [8]: 0.89 | Ratio [9]: 1.24

SMILES: CC(C)(C)c1ccc(OCCN2CCN(CC(=O)Nc3nccs3)CC2)cc1
IC50 [1]: 63.2 µM

SMILES: CC(C)NCC(O)c1ccc(NS(C)(=O)=O)cc1 (stereo unspecified)
Activity [18]: inactive | Activity [19]: Active | Activity [20]: Active

SMILES: O=C(c1cccs1)N1CCN(CCOc2ccccc2Cl)CC1
IC50 [1]: 9.74 µM

SMILES: O=C(c1cccs1)N1CCN(CCOc2ccc(OC(F)(F)F)cc2)CC1
IC50 [1]: 6.44 µM

SMILES: COc1ccc(C(=O)N2CCN(CCOc3ccc(Cl)cc3)CC2)cc1
IC50 [1]: 5.5 µM

SMILES: Cc1ccc(C(=O)N2CCN(CCOc3ccc(Cl)cc3)CC2)cc1
IC50 [1]: 4.51 µM

SMILES: Cc1ccccc1OCCN1CCN(CC(=O)Nc2nccs2)CC1
IC50 [1]: 1.24 µM | pKa [2]: 7.11 | logD [3]: 2.45 | Papp [4]: 342 nm/s | Papp [5]: 322 nm/s | Papp B→A [16]: 32.3 ×10⁻⁶ cm/s | Papp A→B [17]: 28.9 ×10⁻⁶ cm/s | Ratio [8]: 1.09 | Ratio [9]: 0.92

SMILES: CCOc1ccccc1OCCN1CCN(CC(=O)Nc2nccs2)CC1
inhibition [13]: 11.9%

SMILES: O=C(CN1CCN(CCOc2ccc(OC(F)(F)F)cc2)CC1)Nc1nccs1
IC50 [1]: 2.29 µM | pKa [2]: 6.74 | logD [3]: 3.94 | Papp [4]: 169 nm/s | Papp [5]: 122 nm/s | Papp [6]: 196 nm/s | Papp [7]: 163 nm/s | Ratio [8]: 1.5 | Ratio [9]: 1.42

SMILES: O=C(c1cccs1)N1CCN(CCOc2ccc(Cl)cc2)CC1
IC50 [1]: 0.72 µM | pKa [2]: 6.35 | logD [3]: 1.94 | Papp B→A [14]: 21.9 ×10⁻⁶ cm/s | Papp A→B [15]: 21.3 ×10⁻⁶ cm/s | Papp B→A [16]: 19.3 ×10⁻⁶ cm/s | Papp A→B [17]: 16.1 ×10⁻⁶ cm/s | Ratio [8]: 0.97 | Ratio [9]: 0.84 | Activity [10]: inactive | Activity [18]: inactive | Activity [11]: Active | Activity [19]: Active | LD50 [21]: 73.7 mg/kg | Activity [20]: Active | Activity [12]: Active

SMILES: Cc1ccc(OCCN2CCN(CC(=O)Nc3nccs3)CC2)cc1C
IC50 [1]: 50.2 µM

SMILES: O=C(c1cccs1)N1CCN(CCOc2ccc(F)cc2)CC1
IC50 [1]: 12.7 µM

SMILES: O=C(CN1CCN(CCOc2ccccc2Cl)CC1)Nc1nccs1
IC50 [1]: 3.39 µM

SMILES: Cc1ccc(OCCN2CCN(CC(=O)Nc3nccs3)CC2)c(C)c1
IC50 [1]: 17.2 µM

SMILES: Cc1ccccc1OCCN1CCN(C(=O)c2cccs2)CC1
IC50 [1]: 13.5 µM

SMILES: N#Cc1ccc(OCCN2CCN(C(=O)c3cccs3)CC2)cc1
IC50 [1]: 10.2 µM

SMILES: O=C(c1cccs1)N1CCN(CCOc2ccc(Br)cc2)CC1
IC50 [1]: 12.2 µM

SMILES: O=C(c1cccs1)N1CCN(c2ccc(OC(F)(F)F)cc2)CC1
IC50 [1]: 48.4 µM

SMILES: Cc1ccc(OCCN2CCN(C(=O)c3cccs3)CC2)cc1
IC50 [1]: 1.52 µM | pKa [2]: 6.4 | logD [3]: 3.24 | Papp B→A [14]: 31.1 ×10⁻⁶ cm/s | Papp A→B [15]: 20 ×10⁻⁶ cm/s | Papp B→A [16]: 32.8 ×10⁻⁶ cm/s | Papp A→B [17]: 25.6 ×10⁻⁶ cm/s | Ratio [8]: 0.64 | Ratio [9]: 0.78

Further lines, results first:

IC50 [1]: 37.5 µM
SMILES: O=C(c1cccs1)N1CCN(CCOc2ccccc2)CC1

IC50 [1]: 25.3 µM
SMILES: Cc1ccc(OCCN2CCN(C(=O)c3ccccc3)CC2)cc1

IC50 [1]: 10.1 µM
SMILES: COc1ccc(NC(=O)CN2CCN(CCOc3ccccc3)CC2)cc1

IC50 [1]: 16.1 µM
SMILES: Cc1ccc(NC(=O)CN2CCN(CCOc3ccccc3)CC2)cc1

IC50 [1]: 56.7 µM
SMILES: O=C(c1ccccc1Cl)N1CCN(CCOc2ccccc2)CC1

IC50 [1]: 4.38 µM
SMILES: O=C(CN1CCN(CCOc2ccc(Cl)cc2)CC1)Nc1ccccc1

IC50 [1]: 3.59 µM
SMILES: O=C(CN1CCN(CCOc2ccc(Cl)cc2)CC1)Nc1ccccc1Cl

IC50 [1]: 28.6 µM
SMILES: O=C(CN1CCN(CCOc2ccccc2)CC1)Nc1ccccc1

IC50 [1]: 9.1 µM
SMILES: N#Cc1ccc(OCCN2CCN(CC(=O)Nc3ccccc3)CC2)cc1

IC50 [1]: 4.49 µM
SMILES: Cc1ccc(NC(=O)CN2CCN(CCOc3ccc(C#N)cc3)CC2)cc1

IC50 [1]: 29.3 µM
SMILES: O=C(CN1CCN(CCOc2ccccc2)CC1)Nc1nccs1

IC50 [1]: 5.02 µM
SMILES: Cc1ccc(NC(=O)CN2CCN(CCOc3ccc(Cl)cc3)CC2)cc1

IC50 [1]: 38.8 µM
SMILES: O=C(c1ccccc1)N1CCN(CCOc2ccccc2)CC1

IC50 [1]: 14.5 µM
SMILES: COc1ccc(NC(=O)CN2CCN(CCOc3ccc(C#N)cc3)CC2)cc1

IC50 [1]: 29.4 µM
SMILES: O=C(CN1CCN(CCOc2ccccc2)CC1)Nc1ccccc1Cl

IC50 [1]: 7.33 µM
SMILES: O=C(CN1CCN(CCOc2ccc(OC(F)(F)F)cc2)CC1)Nc1ccccc1

IC50 [1]: 5.18 µM
SMILES: O=C(CN1CCN(CCOc2ccc(Cl)cc2)CC1)Nc1nccs1

IC50 [1]: 2.62 µM
SMILES: COc1ccc(NC(=O)CN2CCN(CCOc3ccc(Cl)cc3)CC2)cc1

IC50 [1]: 68 µM
SMILES: O=C(CN1CCN(CCOc2ccc3ccccc3c2)CC1)Nc1nccs1

IC50 [1]: 7.14 µM
SMILES: Cc1ccc(C(=O)N2CCN(CCOc3ccccc3)CC2)cc1

IC50 [1]: 8.93 µM
SMILES: Cc1ccc(OCCN2CCN(CC(=O)Nc3nccs3)CC2)cc1

IC50 [1]: 11.8 µM
SMILES: Cc1ccccc1OCCN1CCN(CC(=O)Nc2ccccc2)CC1

From ChEMBL document CHEMBL3259670, “Discovery of 1-aryloxyethyl piperazine derivatives as Kv1.5 potassium channel inhibitors (part I)” (Eur J Med Chem, 2014)
